Assay results reported in ChEMBL document CHEMBL4033799, “Stable and Long-Lasting, Novel Bicyclic Peptide Plasma Kallikrein Inhibitors for the Treatment of Diabetic Macular Edema” (J Med Chem, 2018).

Tests used:
Kallikrein-5 = target: T1, Kallikrein-5 (Homo sapiens, UniProt Q9Y337); test: Inhibition of recombinant human C-terminal 10His-tagged KLK5 (67 to 293 residues) expressed in mouse NS0 cells using fluorogenic Boc-VPR-AMC peptide as substrate after 5 mins by fluorescence based assay
T1 sequence (Q9Y337 whole entry): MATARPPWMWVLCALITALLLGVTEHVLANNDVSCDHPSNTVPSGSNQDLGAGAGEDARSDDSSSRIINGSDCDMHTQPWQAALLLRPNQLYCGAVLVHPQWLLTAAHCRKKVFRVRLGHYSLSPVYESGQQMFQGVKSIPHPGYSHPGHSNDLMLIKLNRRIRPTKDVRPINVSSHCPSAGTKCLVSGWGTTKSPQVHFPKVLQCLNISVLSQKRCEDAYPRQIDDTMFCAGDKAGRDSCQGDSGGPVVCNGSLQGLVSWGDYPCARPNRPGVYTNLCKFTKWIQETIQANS
Method in brief: (§1)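 Human serine proteases were assayed with substrates and conditions set by each supplier's recommendations. Peptides were first screened at 50 μM. Where inhibition was detected, Ki was determined from activity across peptide concentrations using a tight-binding rate equation.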

Coagulation factor VII = target: T2, Coagulation factor VII (Homo sapiens, UniProt P08709); test: Inhibition of human factor 7a using fluorogenic peptide as substrate by fluorescence based assay; method in brief: as §1
T2 sequence (P08709 whole entry): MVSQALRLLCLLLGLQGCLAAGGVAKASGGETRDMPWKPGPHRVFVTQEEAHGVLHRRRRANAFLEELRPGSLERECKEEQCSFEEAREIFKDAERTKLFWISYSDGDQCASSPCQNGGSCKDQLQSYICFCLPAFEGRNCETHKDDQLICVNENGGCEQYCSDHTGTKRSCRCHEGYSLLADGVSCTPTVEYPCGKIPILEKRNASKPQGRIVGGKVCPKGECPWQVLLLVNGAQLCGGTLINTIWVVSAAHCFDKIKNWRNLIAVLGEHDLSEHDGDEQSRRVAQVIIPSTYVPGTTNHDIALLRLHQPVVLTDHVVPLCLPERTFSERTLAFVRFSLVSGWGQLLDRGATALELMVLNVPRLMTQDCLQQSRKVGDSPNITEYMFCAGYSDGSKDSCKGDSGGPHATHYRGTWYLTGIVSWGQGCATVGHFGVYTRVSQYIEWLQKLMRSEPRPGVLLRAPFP

Coagulation factor XII = target: T3, Coagulation factor XII (Homo sapiens, UniProt P00748); test: Inhibition of human factor 12a using fluorogenic peptide as substrate by fluorescence based assay; method in brief: as §1
T3 sequence (P00748 whole entry): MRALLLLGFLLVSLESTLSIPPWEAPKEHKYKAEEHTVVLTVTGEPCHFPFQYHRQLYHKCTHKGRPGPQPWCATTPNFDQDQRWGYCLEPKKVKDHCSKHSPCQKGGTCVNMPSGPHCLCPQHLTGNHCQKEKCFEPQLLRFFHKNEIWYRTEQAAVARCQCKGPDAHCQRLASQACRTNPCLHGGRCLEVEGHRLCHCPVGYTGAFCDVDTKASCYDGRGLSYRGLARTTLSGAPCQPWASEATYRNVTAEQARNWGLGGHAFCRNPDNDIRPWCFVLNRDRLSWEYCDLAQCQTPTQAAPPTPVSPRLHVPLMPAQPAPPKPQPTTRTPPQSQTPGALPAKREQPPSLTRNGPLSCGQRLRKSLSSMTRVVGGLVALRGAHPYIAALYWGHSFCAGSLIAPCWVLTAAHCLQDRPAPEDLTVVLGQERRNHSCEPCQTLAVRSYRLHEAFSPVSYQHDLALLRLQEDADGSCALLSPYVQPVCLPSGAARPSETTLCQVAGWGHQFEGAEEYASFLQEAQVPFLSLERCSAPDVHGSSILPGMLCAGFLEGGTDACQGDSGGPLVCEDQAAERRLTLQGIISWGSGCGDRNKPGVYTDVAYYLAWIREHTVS

Kallikrein-1 = Kallikrein-1 (Homo sapiens, UniProt P06870); test: Inhibition of recombinant human C-terminal His-tagged KLK1 (1 to 262 residues) expressed in HEK293 cells using fluorogenic PFR-AMC peptide as substrate by fluorescence based assay; method in brief: as §1
Chain of Kallikrein-1 (P06870 whole entry, the tested form may be a part): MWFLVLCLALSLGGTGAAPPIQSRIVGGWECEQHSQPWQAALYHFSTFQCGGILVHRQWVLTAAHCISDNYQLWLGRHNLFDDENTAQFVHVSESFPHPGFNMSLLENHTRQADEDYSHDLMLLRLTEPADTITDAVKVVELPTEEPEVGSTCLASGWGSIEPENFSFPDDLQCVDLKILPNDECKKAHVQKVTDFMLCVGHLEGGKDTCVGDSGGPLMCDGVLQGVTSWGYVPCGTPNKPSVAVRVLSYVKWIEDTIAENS

[1] = Inhibition of rabbit plasma kallikrein using fluorogenic H-Pro-Phe-Arg-AMC peptide as substrate preincubated for 15 mins followed by substrate addition measured by fluorescence-based assay; parameters: species or system Oryctolagus cuniculus; conditions: read-out: Ki(app)
Method in brief: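 Assays ran at 25 °C in 50 mM Tris-HCl, 250 mM NaCl, 1.5 μM BSA, pH 7.5. PKal (nominal 1–2 nM) was preincubated 15 min with serially diluted peptide. […] Human PKal was purified from plasma; rat PKal was made in-house or bought; other species were purified in-house from kaolin-activated plasma.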

Kallikrein-12 = target: T4, Kallikrein-12 (Homo sapiens, UniProt Q9UKR0); test: Inhibition of recombinant human C-terminal 10His-tagged KLK12 (18 to 248 residues) expressed in mouse NS0 cells using fluorogenic Boc-VPR-AMC peptide as substrate by fluorescence based assay; method in brief: as §1
T4 sequence (Q9UKR0 whole entry): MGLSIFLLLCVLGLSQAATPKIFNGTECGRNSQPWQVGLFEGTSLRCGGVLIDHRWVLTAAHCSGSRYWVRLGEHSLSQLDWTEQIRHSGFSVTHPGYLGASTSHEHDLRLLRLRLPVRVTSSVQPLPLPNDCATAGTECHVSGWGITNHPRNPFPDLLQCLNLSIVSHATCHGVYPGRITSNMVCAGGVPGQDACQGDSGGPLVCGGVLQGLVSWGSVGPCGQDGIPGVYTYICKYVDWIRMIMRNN

[2] = Inhibition of dog plasma kallikrein using fluorogenic H-Pro-Phe-Arg-AMC peptide as substrate preincubated for 15 mins followed by substrate addition measured by fluorescence-based assay; conditions: read-out: Ki(app)
[3] = Inhibition of cynomolgus monkey plasma kallikrein using fluorogenic H-Pro-Phe-Arg-AMC peptide as substrate preincubated for 15 mins followed by substrate addition measured by fluorescence-based assay; conditions: read-out: Ki(app)

| SMILES | Ki (Kallikrein-5) | Ki (Coagulation factor VII) | Ki (Coagulation factor XII) | Ki (Kallikrein-1; hek293) | Ki [1] | Ki (Kallikrein-12) | Ki [2] | Ki [3] | Ki (Kallikrein-1) |
| --- | --- | --- | --- | --- | --- | --- | --- | --- | --- |
| CC(=O)N[C@H]1CSCc2cc3cc(c2)CSC[C@H](C(=O)N[C@@H](C)C(=O)N(C)CC(=O)N(C)CC(=O)N(C)CC(=O)N[C@H](CCCNC(=N)N)C(=O)N[C@H](CCCNC(=N)N)C(=O)O)NC(=O)[C@H](CC(C)C)NC(=O)[C@@H]2CCCN2C(=O)[C@H](C)NC(=O)[C@H](CC(=O)O)NC(=O)[C@H](Cc2c[nH]c4ccccc24)NC(=O)[C@@H]2CCCN2C(=O)[C@H](CSC3)NC(=O)[C@H](Cc2c[nH]c3ccccc23)NC(=O)[C@@H]2CCCN2C(=O)[C@H](CC(N)=O)NC(=O)[C@H](Cc2c[nH]c3ccccc23)NC(=O)[C@H]([C@@H](C)O)NC(=O)[C@H](CC(N)=O)NC1=O | 50 µM | > 50 µM | > 50 µM | > 50 µM | 1.45 µM | > 50 µM | 0.5 µM | 0.0031 µM |  |
| CC[C@H](C)[C@@H]1NC(=O)[C@H](CC(=O)O)NC(=O)[C@@H]2CCCN2C(=O)[C@H](Cc2ccc(O)cc2)NC(=O)[C@H](Cc2ccc(O)cc2)NC(=O)[C@H](C(C)C)NC(=O)[C@@H]2CSCc3cc(cc(c3)CSC[C@@H](C(=O)N[C@@H](C)C(=O)N(C)CC(=O)N(C)CC(=O)N(C)CC(=O)N[C@H](CCCNC(=N)N)C(=O)N[C@H](CCCNC(=N)N)C(=O)O)NC1=O)CSC[C@H](NC(C)=O)C(=O)N[C@@H](CO)C(=O)N[C@@H](Cc1ccccc1)C(=O)N1CCC1C(=O)N[C@@H](Cc1ccc(O)cc1)C(=O)N[C@@H](CCCCNC(=N)N)C(=O)N2 (some centres undefined) | 0.8 µM | > 50 µM | > 50 µM |  | 2.65 µM | > 50 µM | 0.022 µM | 0.00086 µM | 50 µM |
| CC(=O)N[C@H]1CSCc2cc3cc(c2)CSC[C@H](NC(=O)[C@H](CCCCNC(=N)N)NC(=O)[C@H](Cc2ccc(O)cc2)NC(=O)[C@@H]2CCN2C(=O)[C@H](Cc2ccccc2)NC(=O)[C@H](CO)NC1=O)C(=O)N[C@@H](C)CN[C@@H](Cc1cnc[nH]1)C(=O)N[C@@H](CCC(N)=O)C(=O)N[C@@H](CC(=O)O)C(=O)N[C@@H](CC(C)C)C(=O)N[C@H](C(=O)O)CSC3 | > 50 µM | > 50 µM | > 50 µM | > 50 µM | 3.4 µM | > 50 µM | 0.08 µM | 0.0027 µM |  |
